In ChEMBL document CHEMBL2413079, “Synthesis of novel psoralen analogues and their in vitro antitumor activity” (2013) one finds GI50 data, which are given here for five compounds.

Common to all, as to type: functional
In test [1] the test system is TCC-SUP. The test is described as follows: Growth inhibition of human TCCSUP cells after 48 hrs by MTS assay. The essentials:
(§1)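 Cells grown in DMEM with 10% FBS (15% FBS for TCC-SUP) and 1% penicillin/streptomycin. DMSO stocks freshly diluted in medium; five concentrations tested over 48 h exposure. MTS reagent added for 2 h at 37 °C, 5% CO2, then absorbance read at 490 nm. Viability taken as % of control; GI50 from dose–response curve. Three independent cultures, 4 wells per concentration.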
Background: Tetrazolium dyes change colour on reduction, which living cells bring about.

In test [2] the test system is HeLa. Description: Growth inhibition of human HeLa cells after 48 hrs by MTS assay. The essentials: as §1
Test [3] has as its system MDA-MB-231. Description: Growth inhibition of human MDA-MB-231 cells after 48 hrs by MTS assay. To be noted: MDA-MB-231, 48 h. The essentials: as §1

The term GI50 denotes the concentration at which growth is held to half of that of the control. A high value points to less potent growth inhibition. For `O=c1ccc2c(ccc3c4ccccc4[nH]c23)o1`, the GI50 was found to be 0.027 µM in test [1], 0.046 µM in test [2] and 0.23 µM in test [3].

For the compound `CCOC(=O)c1cc2c(ccc3c4ccccc4[nH]c23)oc1=O`, the results for the GI50 in test [1], in test [2] and in test [3] were 0.03 µM, 0.037 µM and 0.413 µM, respectively.

With `O=C(O)c1cc2c(ccc3c4ccccc4[nH]c23)oc1=O`, the concentration for 50% growth inhibition (GI50) in test [1] turned out to be 0.018 µM; in test [2] it was 0.047 µM; in test [3], 0.265 µM.

In the case of `Cc1cc(=O)oc2cc3[nH]c4ccccc4c3cc12`, the concentration for 50% growth inhibition (GI50) in test [1] is 0.066 µM; in test [2] it was 0.042 µM; in test [3], 0.078 µM.

Take `Cc1cc(=O)oc2cc3c(cc12)oc1ccccc13`: the GI50 in test [1] came out at 0.041 µM; in test [2], 0.035 µM; in test [3], 0.06 µM.
